Screening data: PubChem BioAssay, several laboratories
Shown are actives, neighbours in structure and some others; about 1.8% of the full set was active somewhere.
A1 inh: inhibitors of the anti-apoptotic protein A1, read as caspase activation. 330,000 compounds, 0.066% hits. caspase activation, % (no concentration beside the values). MEF A1-2A-BIM cells, Caspase-Glo 3/7 luminescence, 3 h; percent of clofoctol response, vehicle zero;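 active means over half of replicate activation scores above 10%, or exactly half above 10 with the replicate mean above 10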
ATG4B inhibitor: inhibitors of human ATG4B cysteine protease. Q9Y4P1. ATG4B cleavage of LC3-PLA2, NBD-HPC fluorescence, 1 h. inhibition, % at 8.33 µM. 340,000 compounds, 0.51% hits. AID 504462; in the data active means inhibition above about 40%
Target sequence (Q9Y4P1 whole entry, looked up): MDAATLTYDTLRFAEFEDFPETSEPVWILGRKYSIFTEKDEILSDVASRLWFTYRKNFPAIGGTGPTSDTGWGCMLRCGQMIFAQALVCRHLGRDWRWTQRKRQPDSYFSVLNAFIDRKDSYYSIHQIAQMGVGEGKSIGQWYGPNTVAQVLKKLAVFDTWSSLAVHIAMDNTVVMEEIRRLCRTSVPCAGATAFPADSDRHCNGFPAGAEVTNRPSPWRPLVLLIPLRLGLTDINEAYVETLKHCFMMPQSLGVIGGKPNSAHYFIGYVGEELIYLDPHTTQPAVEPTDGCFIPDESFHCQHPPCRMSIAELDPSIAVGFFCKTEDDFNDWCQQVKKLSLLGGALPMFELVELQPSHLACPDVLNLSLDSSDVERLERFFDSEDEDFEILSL
AI-2 QS mod: modulators of Vibrio harveyi AI-2 quorum sensing system | Vibrio harveyi JMH597 AI-2 luminescence/OD600 ratio, 9 h; stronger effect = lower value; strain lacks LuxN and CqsS sensors; 0 = neutral-control median | activity change, % at 7.5 µM | 300,000 compounds, 0.4% hits; in the data active means activity change below about -75%, passing the limit was not always enough;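 further: luminescence divided by OD600 gain over 9 h not by final OD600 alone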
LANA-H2A inh: blocks KSHV LANA binding to histone H2A/H2B. Q9QR71. cell-free LANA-H2A/H2B peptide, fluorescence polarization. inhibition, % (concentration not given with the values). 320,000 compounds, 0.6% hits. AID 2629; in the data active means inhibition mostly above about 10%, no sharp cut-off; inactive means mostly below about 6.7%
HDAC3 inhib: inhibitors of human histone deacetylase 3. O15379. recombinant HDAC3, fluorogenic peptide/trypsin coupled, fluorescence. 320,000 compounds, 0.15% hits. inhibition, % at 8.3 µM; in the data active means inhibition above about 26%, passing the limit was not always enough
HKDC1 inh: inhibitors of human hexokinase HKDC1. Q2TB90. recombinant HKDC1, G6PDH/diaphorase resazurin coupled fluorescence. inhibition, % at 20 µM. 340,000 compounds, 0.16% hits. AID 493160;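 active means inhibition above about 35% when tested at 20 µM, limit read from the data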;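 further: plate controls were DMSO wells with enzyme for no effect and DMSO wells lacking enzyme for full effect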
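Incubation: 90 min at room temperature in dark / Material: recombinant HKDC1 (HK5) hexokinase enzyme, produced in-house / Quantity: enzyme 5 µg/mL final / Compound: one dose of 20 µM, 1% DMSO / Reagent: glucose and ATP substrates / Buffer or medium: Tris pH 8.0 buffer with MgCl2, Tween-20, BSA, BME / Technique: resorufin fluorescence at 613 nm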
Numbers without * were called inactive; . = no result given; + = active, no number; ! = a repeat was not active.

SMILES	A1 inh	ATG4B inhibitor	AI-2 QS mod	LANA-H2A inh	HDAC3 inhib	HKDC1 inh
COc1cc(NC(=O)NS(=O)(=O)c2ccc(C)cc2)cc(OC)c1	0.4	-1.5	15.1	-2.8	3.0	11.6
O=C(CNS(=O)(=O)c1ccc(Cl)cc1)NC1CCCCC1	0.6	-1.4	.	-2.8	-2.0	1.3
CCC(=O)Nc1cc2c(cc1Cl)-c1ccccc1C2	.	-14.8	.	.	.	-5.5
CCNC(=O)/C(=C\c1ccccc1)NC(=O)/C=C/c1ccccc1	1.1	2.6	22.0	-5.3	1.0	-1.9
C[C@H](CO)N1C[C@H](C)[C@@H](CN(C)Cc2ccccc2)Oc2ccc(NC(=O)CCCCCC(=O)Nc3ccccc3N)cc2C1=O	0.5	-18.8	.	-4.5	74.8*	6.7
Cc1cc(C(=O)OCC(=O)Nc2ccc(F)cc2)c(C)o1	0.5	-3.0	-81.6*	-3.3	3.0	0.2
COc1ccc(C2CC(C)(c3ccc(OC)cc3OC)Nc3ccccc3N2)c(OC)c1 (stereo not given)	-0.2	0.3	8.9	7.7	3.0	-5.5
COc1cc(N2CCCC2)c(OC)cc1/C=C(/C#N)c1ccc(F)cc1	-0.3	-4.8	5.1	-68.9*	-2.2	9.9
COc1cc(/C=C/C(=O)OCC(=O)N(CC(C)C)c2c(N)n(Cc3ccccc3)c(=O)[nH]c2=O)ccc1O	.	-16.4	.	.	.	-8.2
COC(=O)c1cc2n(n1)CCN(Cc1cccc(OC)c1)C2=O	0.0	-11.9	9.5	20.1*	4.0	16.2
COc1ccccc1C/C(N)=N/OC(=O)COc1cccc(C)c1C	0.1	7.7	-13.3	+	3.8	-3.1
COc1ccc(C=C(C#N)c2ccc(OC)cc2)cc1	.	-2.7	.	.	.	-3.4
COc1cc2c3c(c1)C1(C(=O)N3C(C)(C)C=C2C)C(C#N)=C(N)Oc2cc(C)oc(=O)c21 (stereo not given)	.	-11.1	12.1	60.3*	.	0.8
CS(=O)(=O)c1ccc(C(=O)OCC(=O)c2ccc(Cl)s2)cc1	-0.1	4.0	-50.9	-1.3	4.9	1.9
CCN1C[C@@H]2[C@@H]3C(=O)N(Cc4ccccc4)C(=O)[C@@H]3[C@](CC)(C1=O)N2C(=O)c1ccc(C(C)(C)C)cc1	.	-17.1	.	.	.	-3.5
CC(=O)C1C=CC(C)(C(=O)O)C2C=C(C)C(=O)C(C)(O)C12 (stereo not given)	.	1.1	.	.	.	-6.9
CC[C@@]1(C(=O)OC)N[C@H](CN(C)S(=O)(=O)c2ccc(C(C)(C)C)cc2)[C@@H]2C(=O)N(Cc3ccccc3)C(=O)[C@@H]21	0.9	3.5	.	69.4*	-3.4	4.0
Cc1cccc2nc(CSc3nc4ccccc4o3)cn12	-1.6	-3.4	-93.2*	1.3	1.2	1.4
CCc1c2ccccc2nn1-c1ccccc1C(=O)C(C)=O	0.2	5.6	-4.2	10.4*	-2.0	-2.8
COc1ccc(C(=O)N/N=C\c2coc3ccccc3c2=O)cc1	0.4	18.5	38.6	7.8	88.7*	7.3
COC(=O)c1ccc(/C=N/NC(=O)C2CC(=O)N(c3ccc(F)cc3)C2)cc1 (stereo not given)	-0.1	-16.4	16.6	12.7*	3.5	-4.6
Cc1ccc(S(=O)(=O)NCCNS(=O)(=O)c2ccc(C)cc2)cc1	1.3	-9.4	6.9	19.4*	9.4	5.5
COc1ccccc1/C=C/C(=O)NC(=S)Nc1ccccn1	0.1	8.0	-11.1	8.0*	5.0	10.0
CCOc1ccc(NC(=O)COC(=O)CCN2C(=O)C3CC=CCC3C2=O)cc1OCC (stereo not given)	-0.3	-8.0	.	40.2*	-6.0	-5.9
CC1(C)CC(=O)C(C(C#Cc2ccccc2)C2=C(O)CC(C)(C)CC2=O)=C(O)C1	0.4	-4.8	25.3	17.4*	-5.6	-10.1
SMILES	A1 inh	ATG4B inhibitor	AI-2 QS mod	LANA-H2A inh	HDAC3 inhib	HKDC1 inh
O=C(/C=C/c1cccc([N+](=O)[O-])c1)c1ccc([N+](=O)[O-])o1	1.9	6.8	60.7	1.4	7.0	54.7*
CC(=O)n1nc(-c2ccccc2)nc1NCc1ccc(F)cc1	0.5	-5.1	11.1	1.0	32.1*	-0.8
COc1cccc2sc(Nc3nnc(-c4ccc(F)cc4)o3)nc12	-4.6	-4.6	20.2	4.2	-49.6	-8.4
O=C1CCC[C@@H]2C[C@@]3(C[C@@H]4CCN1[C@H]24)Nc1cc(Cl)c(Cl)cc1NC3=NCc1ccccc1	.	-19.6	.	.	.	12.9
Cc1cc(N/N=C/c2ccc(N(C)C)cc2)nc(NCc2ccccc2)n1	-0.1	-3.1	3.8	1.2	-2.2	3.7
O=C(/C=N/NC(=O)c1ccc(Cl)cc1Cl)c1ccccc1	-1.1	-9.3	-1.1	0.0	4.4	-0.6
Cc1cccc(NC(=O)CCc2ccccc2)c1	-0.3	9.5	-84.9*	-0.1	3.9	-5.2
FC(F)(F)c1cccnc1-n1cncn1	-0.1	0.2	16.1	12.7*	-0.7	4.4
COc1ccccc1-c1nnc(SCC(=O)Nc2cccnc2Cl)n1C	-0.3	-0.1	.	-2.1	-8.5	-4.5
COc1cc(NC(=O)c2ccccc2)c(OC)cc1NC(=O)Cc1ccc(Br)cc1	11.8*	7.3	37.1	-4.7	0.6	4.2
Cc1c(C(=O)Nc2ccc(F)cc2)cn2c(nc3ccccc32)c1C#N	1.0	-2.2	5.1	97.0*	-0.9	-1.1
Cc1cc([N+](=O)[O-])nn1CC(=O)NC1CCCCC1	0.4	-5.3	6.6	19.5*	0.6	-5.4
COC(=S)Nc1cccc(C(F)(F)F)c1	-0.2	1.2	12.5	0.1	-10.8	-1.4
COc1cccc(NS(=O)(=O)c2c(C)cc(C)cc2C)c1	0.2	-2.3	3.4	18.7*	7.3	0.0
N/C(=N\OC(=O)c1cccc2ccccc12)c1ccccn1	-5.7	2.5	-13.0	40.5*	-3.8	1.3
CCCCC1=CC2=CC(=O)C(C)(OC(=O)CCC(=O)OC)C(=O)C2=CO1 (stereo not given)	0.5	.	39.9	6.7	6.0	.
CC(C)(NS(=O)(=O)OCC(Cl)(Cl)Cl)c1ccccc1	-0.3	-1.1	3.7	42.7*	-4.7	-0.3
Nc1nc2ccc(Cl)cc2o1	.	-0.7	.	.	.	-5.0
